Reference: PMC6244714 (European Journal of Drug Metabolism and Pharmacokinetics, 2018)
In brackets after ≈: the same amount, converted by molar mass. Read-outs that look alike come from different tables or passages of the source.

What was measured:
[1] = format: in vivo, human; details: healthy subjects
Procedure, shortened: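 Open-label, one-sequence, two-period crossover in healthy males and females aged 18–55 years with BMI 18.5–29.9 kg/m2. Period 1: single oral 100 mg tablet of test compound after an ≥8 h fast. Period 2: proton-pump inhibitor 40 mg once daily on Days 1–9, with test compound given 2 h after it on Day 7. Safety was assessed in all subjects dosed with test compound, using TEAE nature, frequency and severity, blood pressure, pulse, hematology, biochemistry, urinalysis and 12-lead ECG.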

[2] = cited from earlier work
CYP2C19 = details: cited from earlier work
[3] = ref data on file, cited from earlier work
[4] = healthy volunteers; cited from earlier work
[5] = format: in vivo, human
gastric pH = details: omeprazole 40 mg once daily, healthy subjects; cited from earlier work

Structure (SMILES)	Overall safety and tolerability ([1]; 100 mg roxadustat alone or in combination with multiple daily oral doses of 40 mg omeprazole)	terminal elimination half-life (t½) ([2]; after a single dose) [h]	time to maximum plasma concentration ([2]; after oral administration)	substrate for CYP2C19 (CYP2C19; background statement, no reference given)	solubility ([3]; 50 mM potassium phosphate buffer at pH 7.5) [µg/mL]	in vitro solubility ([3]; pH ~ 5) [µg/mL]	solubility ([3]; simulated gastric fluid buffer at pH 1.2) [µg/mL]	impact on Cmax or AUCinf of S- or R-warfarin [4]	Total number of TEAEs reported [1]	inhibitor of CYP2C19 (CYP2C19)	AUC ([5]; human, plasma, po, 40 mg) [ng·h/mL]	mean trough ([5]; omeprazole 40 mg daily oral, Day 7 of Period 2, plasma) [ng/mL]	gastric pH (gastric pH)
Cc1nc(C(=O)NCC(=O)O)c(O)c2ccc(Oc3ccccc3)cc12 [Roxadustat]	safe and well tolerated	12 to 14	approximately 2 h	not a substrate	3700 (≈ 10.5 mM)	6	1 (≈ 0.00284 mM)	does not impact	–	–	–	–	–
COc1ccc2[nH]c([S+]([O-])Cc3ncc(C)c(OC)c3C)nc2c1 (stereo not shown) [Omeprazole]	–	–	–	–	–	–	–	–	eight	inhibitor	4230	0.494	~ 5
